PubChem BioAssay AID463079 (The Scripps Research Institute Molecular Screening Center, 2010)
Among all 330,000 compounds or so, about 2,000 (0.61%) were called active.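 How the source made its calls: active means inhibition above that plate's mean sample inhibition plus 3 SD (cut at about 26% in these data); inactive means the rest.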 This excerpt belongs to a sample that is enriched for actives.

Test: ATP-evoked calcium signal inhibitors, parental CHO, primary screen, counter-screen for OX1R antagonist project, cell-based, fluorescence, Fluo-8 calcium dye (AID 463079);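 further: 0% = ATP-challenged DMSO wells and 100% = DMSO wells without ATP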
Conditions: parental CHO-K1, ATP-induced calcium, Fluo-8 fluorescence; at 5.6 µM; stronger effect = higher value
Summary of the method: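 Material – parental CHO cells · Reagent – ATP stimulus · Compound – single nominal dose of 5.6 µM per compound · Detection – Fluo-8 fluorescence · Read-out basis – percent inhibition of calcium signal · Controls – ATP-challenged DMSO wells low, unchallenged DMSO wells high · Repeats – no replicates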

SMILES | inhibition
CCOc1ccccc1OCC(=O)Nc1ccccc1C(=O)NC1CC1 | 14.9% (inactive)
O=C(CSc1nc(-c2ccccc2)cs1)Nc1cccc([N+](=O)[O-])c1 | -15.2% (inactive)
O=c1cnnc(Nc2ccccc2)[nH]1 | -11.1% (inactive)
C[C@@H](NC(=O)OC(C)(C)C)c1nnc(S(=O)(=O)Cc2ccccc2)o1 | 51.1% (active)
CNC(=O)NC(=O)CSc1nnc(-c2ccc(F)cc2)n1CC1CCCO1 (stereo unspecified) | -7.71% (inactive)
Cc1ccccc1NC(=S)NC(=O)Cc1ccc(Cl)cc1 | 2.02% (inactive)
Cc1cc(OC(=O)c2ccc(Cl)cc2)cc(=O)n1C | -3.96% (inactive)
Cc1cccc(-c2nc3c(c(SCC(=O)N4CCOCC4)n2)CCCC3)c1 | -8.39% (inactive)
CCc1cc2c(=O)c(-c3ccon3)c(N)oc2cc1OC | -10.2% (inactive)
CC(C)CC(=O)N=C1SC2CS(=O)(=O)CC2N1CCc1ccccc1 (stereo unspecified) | -2.34% (inactive)
CCOC(=O)c1c(C)[nH]c(C(=O)OCC(=O)c2ccc(OC)cc2OC)c1C | -26.3% (inactive)
Cc1ccc(N2CCN(S(=O)(=O)N(C)C)CC2)cc1Cl | -18.3% (inactive)
Cc1nc2nc(CSc3nc4ccccc4s3)cc(=O)n2[nH]1 | -18.4% (inactive)
CSc1ccccc1C(=O)Nc1cccc(C(C)=O)c1 | -10% (inactive)
CCC(C(=O)OCC(=O)Nc1ccc(C(=O)Nc2ccc(OC)cc2)cc1)c1ccccc1 (stereo unspecified) | 2.63% (inactive)
COc1ccc(N2CCN(C(=O)CCc3nc(-c4ccc(C)cc4)no3)CC2)cc1 | -13.6% (inactive)
N#CC1(NC(=O)COC(=O)Cc2n[nH]c(=O)c3ccccc23)CCCCC1 | -1.72% (inactive)
CC(=O)c1c(C)n(-c2ccc(N(C)C)cc2)c2ccc(OCC(N)=O)cc12 | -2.26% (inactive)
CC(=O)Oc1ccccc1C(=O)Nc1ncc([N+](=O)[O-])s1 | 39% (active)
CC1(C)CC[C@]2(C(=O)O)CC[C@]3(C)C(=CCC4[C@@]5(C)CC[C@H](O)C(C)(C)C5[C@H](O)C[C@]43C)[C@@H]2C1 (stereo partly specified) | -9.31% (inactive)
CCC(C(=O)Nc1ccc2c(c1)OCCO2)c1ccccc1 (stereo unspecified) | -14.5% (inactive)
COc1ccccc1C(=O)C(O)c1ccccc1OC (stereo unspecified) | -2.08% (inactive)
CC(C)Cc1nnc(NC(=O)CCNC(=O)c2ccccc2Cl)s1 | -7.69% (inactive)

SMILES | inhibition
O=C(NCC(=O)N1CCCC(C(F)(F)F)C1)c1ccccc1F (stereo unspecified) | -5.99% (inactive)
CN(C)S(=O)(=O)N1CCC(Oc2cccc(C(=O)NCCCC3CCCC3)c2)CC1 | 23.8% (inactive)
O=C(/C=C(O)/C=C/c1ccc(O)cc1)/C=C/c1ccc(O)cc1 | 44.2% (active)
C=CCSc1nsc(NC(=O)Nc2cccc(C(C)=O)c2)n1 | 46.6% (active)
Cc1ccc(NC(=O)CSc2cccc3cccnc23)c(C)c1 | 0.17% (inactive)
Cc1c(NC(=O)CSc2nnc(-c3cccnc3)n2N)c(=O)n(-c2ccccc2)n1C | -5.93% (inactive)
COc1cccc(-c2coc3cc4oc(=O)c(CC(=O)O)c(C)c4cc23)c1 | 1.98% (inactive)
CCOC(=O)c1sc(NC(=O)CSc2nc(C)cc(C(F)(F)F)n2)c(C#N)c1C | 4.56% (inactive)
Cc1n[nH]c(C)c1S(=O)(=O)N1CCCC(C(=O)NCC2COc3ccccc3O2)C1 (stereo unspecified) | -6.84% (inactive)
CCc1ccc2ncc(C(=O)c3ccccc3)c(N3CCOCC3)c2c1 | -4.24% (inactive)
CCOc1ccc(C(=O)Nc2cccc(-c3ccc4nncn4n3)c2)cc1 | -7.65% (inactive)
FC(F)(F)C1CCCN(c2nsc3ccccc23)C1 (stereo unspecified) | 51.7% (active)
O=[N+]([O-])c1c(NCCO)cc(Sc2nc3ccccc3s2)c2nonc12 | 77.3% (active)
COc1ccc(S(=O)(=O)NCCCc2ccccc2)cc1 | 9.88% (inactive)
CCOC(=O)C(Sc1ncc(C#N)c(N)n1)C(C)C (stereo unspecified) | -2.34% (inactive)
O=C(COc1ccc(Cl)cc1)NC(=S)Nc1ccccc1N1CCOCC1 | -32% (inactive)
COc1ccc(NC2CCCN(C(=O)c3ccncc3)C2)cc1 (stereo unspecified) | -8.33% (inactive)
CN(CC(=O)Nc1cccc(F)c1)CC(=O)Nc1cccc([N+](=O)[O-])c1 | -2.05% (inactive)
Cc1ccc(CN(Cc2cccnc2)C(=S)Nc2cc(Cl)ccc2C)cc1 | 64.7% (active)
CC(C)c1nnc(NC(=O)COC(=O)/C=C/c2ccc([N+](=O)[O-])cc2)s1 | -9.22% (inactive)
CC(C)Sc1nnc([C@H](Cc2ccccc2)NC(=O)OC(C)(C)C)o1 | -15.8% (inactive)
CSc1sc(C)cc1C1C(C#N)=C(N)N(c2cccnc2)C2=C1C(=O)CCC2 (stereo unspecified) | -13.3% (inactive)
CSCCC(C(=O)NC1=NCCS1)N1C(=O)c2ccccc2C1=O (stereo unspecified) | 1.01% (inactive)

SMILES | inhibition
Cc1ccc(OCc2cc(C(=O)N(C)CCc3ccccc3)no2)cc1C | -11.5% (inactive)
CN(C)C(=O)CCc1ccc2c3c([nH]c2c1)[C@]1(CCc2ccccc2)[C@@H](C(=O)N2CCCCC2)C[C@H](CC(=O)NCCC2=CCCCC2)C(=O)N1CC3 | -31.7% (inactive)
COc1cc(OC)c(N2CC(C(=O)Nc3cc(Cl)ccc3N3CCOCC3)CC2=O)cc1Cl (stereo unspecified) | -16.6% (inactive)
Cc1cc(OCCCN2CCN(Cc3ccccc3)CC2)ccc1[N+](=O)[O-] | 18.6% (inactive)
Cc1ccc(-c2cccc([C@H]3[C@@H]4C=CC[C@@H](C)[C@@H]4C(=O)N3Cc3ccccc3)c2)cc1 | -46.9% (inactive)
CC(C)CNC(=O)c1cc(-c2ccc(Br)cc2)on1 | -10.3% (inactive)
COc1ccc(C(=O)COC(=O)c2c(C)noc2C)cc1Cl | -10.6% (inactive)
COc1ccc(C(=O)Nc2cc(S(=O)(=O)N3CCCC3)ccc2Cl)cc1 | -15.8% (inactive)
CC(C)Cc1cc(C(=O)Nc2cc(Br)ccc2O)no1 | 43% (active)
COc1ccc(-n2c(C)cc(C(=O)CSc3nnc(-c4cccs4)o3)c2C)cc1 | 40.8% (active)
Cc1ccc(-c2nnn(CC(=O)N(CCO)C(C(=O)NC(C)(C)C)c3ccncc3)n2)cc1 (stereo unspecified) | -17.6% (inactive)
O=C(Nc1ccc2ccccc2c1)Nc1ccc2snnc2c1 | 55.2% (active)
C/C(=N/OC(=O)c1cccc(C(F)(F)F)c1)c1cnccn1 | -5.36% (inactive)
COc1cc(OC)c(-n2cc(-c3ccc(Cl)cc3)[nH]c2=O)cc1Cl | 39.3% (active)
O=S(=O)(c1ccc(Cl)s1)N1CCC2(CC1)OCCO2 | -9.61% (inactive)
CN1CCC(=NNC(=O)CN(c2cccc(Cl)c2)S(C)(=O)=O)CC1 | -9.11% (inactive)
CCOCc1nnc(NC(=O)CCS(=O)(=O)Cc2ccccc2)s1 | 3.73% (inactive)
CCSc1nsc(NC(=O)Nc2ccccc2OC)n1 | -18.1% (inactive)
COc1ccc(S(=O)(=O)NCCCCOc2ccc(Cl)cc2)cc1 | 62.1% (active)
Cc1cc(Br)ccc1NC(=O)c1cnc(N2CCN(c3ccccn3)CC2)c2ccccc12 | -29.1% (inactive)
CC1(C)CC[C@@]2(C(=O)O)C(C1)C1=CCC3[C@@]4(C)CC[C@H](O)C(C)(C)C4CC[C@@]3(C)[C@]1(C)C[C@H]2O (stereo partly specified) | 93.2% (active)
CC(=O)Nc1ccc(S(=O)(=O)NCCC(=O)N2CCN(c3ccccc3Cl)CC2)cc1 | -3.47% (inactive)
CCN(Cc1ccncc1)C(=O)c1cccc(S(=O)(=O)N2CCOCC2)c1 | -16.1% (inactive)

SMILES | inhibition
COc1cc(OC)c(-n2c(C)cc(C=O)c2C)cc1Cl | -12.5% (inactive)
CN(C)c1ccc(/C=C2\NC(=S)N(Cc3ccccc3)C2=O)cc1 | 70.7% (active)
CSc1nccc(NC(=O)c2ccc(C(C)(C)C)cc2)n1 | 33.6% (active)
Cc1ccc(CN(Cc2cccnc2)C(=S)Nc2cccc(Cl)c2C)cc1 | -2.11% (inactive)
Cc1ccccc1C(=O)NC(=S)NC1CC1 | -11.8% (inactive)
CN1C(=O)c2cccc3c(N)ccc(c23)C1=O | 49.2% (active)
CC(=O)Nc1ccc(S(=O)(=O)Oc2ccc(/C=N/N=C3/NC(=O)C(CC(=O)O)S3)cc2)cc1 (stereo unspecified) | -3.01% (inactive)
N#Cc1ccc(C(=O)Nc2nc(-c3cccs3)c(C(=O)C(F)(F)F)s2)cc1 | 25.4% (active)
COc1ccc(C)cc1S(=O)(=O)N1CCN(S(=O)(=O)c2cc(C(=O)O)ccc2C)CC1 | -11.5% (inactive)
CCC(C(=O)Nc1ccc(C(C)C)cc1)c1ccccc1 (stereo unspecified) | 54% (active)
Cc1ccc2cc(CCNC(=O)c3ccc4c(c3)OCO4)c(=O)[nH]c2c1 | -18% (inactive)
CCOC(=O)N1CCC(=NNC(N)=O)CC1 | -14.6% (inactive)
S=C(NCCC1=CCCCC1)Nc1ccccc1 | 6.17% (inactive)
COc1ccc(-c2csc(NC(=O)COC(=O)Cc3ccc(Cl)cc3Cl)n2)cc1 | -7.84% (inactive)
CCNC(=S)N1CCN(CCN=CC2=C(O)CC(C)(C)CC2=O)CC1 | -4.83% (inactive)
CCOC(=O)Cn1c(-c2cccnc2Cl)nc2ccccc21 | 6.66% (inactive)
COc1ccc(N2CCN(c3ccc([N+](=O)[O-])cc3Cl)CC2)cc1 | 12% (inactive)
CC1CCN(C(NC(=O)c2ccco2)C(=O)c2ccccc2)CC1 (stereo unspecified) | -6.97% (inactive)
Cc1cc(N2C(=O)C(O)=C(C(=O)c3ccc(C)o3)C2c2ccc(OCc3ccccc3)cc2)no1 (stereo unspecified) | -17.5% (inactive)
NNC(=O)C1CC(O)CN1S(=O)(=O)c1ccc(Cl)cc1 (stereo unspecified) | -12.3% (inactive)
OC(CNCCc1ccc(Cl)cc1Cl)COc1ccccc1 (stereo unspecified) | -7.3% (inactive)
C=CCOc1cccc(C2C(C(=O)c3ccc(C)o3)=C(O)C(=O)N2c2nnc(C)s2)c1 (stereo unspecified) | 35.4% (active)
